Laboratory results: ChEMBL document CHEMBL4145451, “1,3,5-triazaspiro[5.5]undeca-2,4-dienes as selective Mycobacterium tuberculosis dihydrofolate reductase inhibitors with potent whole cell activity” (Eur J Med Chem, 2018)

Tests used:
[1] = tested on: Mycobacterium tuberculosis; assay: Antimycobacterial activity against Mycobacterium bovis BCG after 10 days by broth dilution method; format: functional; conditions: variant bovis BCG, 240 h
Summary of the method: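 Broth microdilution. Mid-log cultures (OD600 0.4–0.6) were diluted and added to 2-fold serial compound dilutions in DMSO, giving a final 5 × 10^5 CFU/mL in 7H9-albumin-dextrose-catalase-glycerol-Tween 80. Plates were sealed and incubated at 37 °C for 10 days with shaking at 80 rpm. OD600 was read; MIC50 and MIC90 are the lowest concentrations giving 50% and 90% growth inhibition. Rifampicin and DMSO served as controls. Means of 3 independent experiments.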

[2] = tested on: Mycobacterium tuberculosis; assay: Antimycobacterial activity against Mycobacterium bovis BCG at 25 uM after 10 days by broth dilution method relative to control; format: functional, variant bovis BCG
[3] = tested on: Mycobacterium tuberculosis; assay: Ratio of MIC90 for Mycobacterium bovis BCG over-expressing DHFR to MIC90 for Mycobacterium bovis BCG; format: functional, variant bovis BCG

Structure (SMILES)	MIC50 [1] [µM]	MIC90 [1] [µM]	Activity [2] [%]	Ratio [3]
Cl.NC1=NC2(CCCCC2)N(c2ccc(OCc3cn(CCCc4ccccc4)nn3)cc2)C(N)=N1	20.7	> 100	67.8	
Cl.NC1=NC2(CCCCC2)N(Cc2cn(CCCc3ccccc3)nn2)C(N)=N1			5.4	
Cl.NC1=NC2(CCCCC2)N(c2ccc(OCc3cn(CCCCOc4ccc5ccc(=O)oc5c4)nn3)cc2)C(N)=N1	0.01 to 0.02	0.1	92.1	25 - 30
Cl.NC1=NC2(CCCCC2)N(Cc2cn(CCCOc3ccc4ccc(=O)oc4c3)nn2)C(N)=N1			7.8	
Cl.NC1=NC2(CCCCC2)N(c2ccc(OCc3cn(CCOc4ccc5ccc(=O)oc5c4)nn3)cc2)C(N)=N1	0.2	1.56	84.8	
Cl.NC1=NC2(CCCCC2)N(Cc2cn(CCc3ccccc3)nn2)C(N)=N1			4.7	
Cl.NC1=NC2(CCCCC2)N(Cc2cn(CC(=O)c3ccccc3)nn2)C(N)=N1			3.4	
Cl.NC1=NC2(CCCCC2)N(Cc2cn(CCOc3ccc4ccc(=O)oc4c3)nn2)C(N)=N1			5.8	
Cl.NC1=NC2(CCCCC2)N(c2ccc(OCc3cn(CCc4ccccc4)nn3)cc2)C(N)=N1			25.6	
Cl.NC1=NC2(CCCCC2)N(c2ccc(OCc3cn(CC(=O)c4ccccc4)nn3)cc2)C(N)=N1			12.8	
Cl.NC1=NC2(CCCCC2)N(Cc2cn(CCCCCOc3ccc4oc(=O)ccc4c3)nn2)C(N)=N1			6.7	
Cl.NC1=NC2(CCCCC2)N(c2ccc(OCc3cn(CCCOc4ccc5ccc(=O)oc5c4)nn3)cc2)C(N)=N1	0.02	0.2	88.4	25 - 30
Cl.NC1=NC2(CCCCC2)N(c2ccc(OCc3cn(Cc4ccccc4)nn3)cc2)C(N)=N1	19.2	> 100	61.7	
Cl.NC1=NC2(CCCCC2)N(Cc2cn(Cc3ccccc3)nn2)C(N)=N1			4.5	
Nc1ccc(C(=O)O)c(O)c1 [AMINOSALICYLIC ACID]				16
